{"source": "paper PMC4714695", "about": "(Cancer Science, 2015)", "key": {"[1]": {"system": "PLK1", "conditions": "cited from earlier work"}, "[2]": {"assay": "Plasma pharmacokinetics", "format": "in vivo, human"}, "[3]": {"system": "Japanese patients with acute myeloid leukemia", "assay": "Electrocardiogram QTcF assessment", "format": "in vivo, human"}, "[4]": {"system": "PLK3", "conditions": "compared with PLK1; cited from earlier work"}, "[5]": {"system": "more than 50 unrelated kinases", "conditions": "more than 50 kinases tested; cited from earlier work"}, "[6]": {"system": "Japanese patients with acute myeloid leukemia", "assay": "Best response and remission duration", "format": "in vivo, human", "how_it_was_run": "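Same patients and dosing: 2-h IV infusion on days 1 and 15 of 28-day cycles, at 350, 400 or 450 mg. Best response (CR, CRi, PR) and remission duration judged by International Working Group and European Leukemia Net criteria. Assessed in peripheral blood and bone marrow, with imaging added for extramedullary disease. Efficacy cut-off 12 March 2015.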"}, "[7]": {"system": "PLK2", "conditions": "compared with PLK1; cited from earlier work"}, "[8]": {"system": "White patients with relapsed or refractory AML", "conditions": "cited from earlier work"}, "[9]": {"conditions": "human, plasma, intravenous, 350 mg"}, "[10]": {"conditions": "human, plasma, intravenous, 400 mg"}, "[11]": {"conditions": "human, plasma, intravenous, 450 mg"}}, "note": "Like-named read-outs stand apart in the source and are kept apart here.", "data": [{"smiles": "CC[C@@H]1C(=O)N(C)c2cnc(Nc3ccc(C(=O)N[C@H]4CC[C@H](N5CCN(CC6CC6)CC5)CC4)cc3OC)nc2N1C(C)C", "note": "[Volasertib]", "values": [{"measurement": "Inhibition of PLK1", "setting": "[1]", "value": "selectively inhibit"}, {"measurement": "Mean plasma concentration relative to maximum plasma concentration", "setting": "[2]; 24 h after administration", "value": "< 10", "unit": "%"}, {"measurement": "Dose dependence of exposure", "setting": "[2]; dose range 350–450 mg", "value": "increased dose‐proportionally"}, {"measurement": "Vd", "setting": "[2]; human, plasma, intravenous", "value": "3540 to 4720", "unit": "L"}, {"measurement": "clearance", "setting": "[2]; human, plasma, intravenous", "value": "606 to 669", "unit": "mL/min"}, {"measurement": "half-life", "setting": "[2]; human, plasma, intravenous", "value": "108 to 130", "unit": "h"}, {"measurement": "AUC(0-inf)", "setting": "[2]; [9]", "value": 8720, "unit": "ng·h/mL"}, {"measurement": "AUC(0-t)", "setting": "[2]; [9]", "value": 7810, "unit": "ng·h/mL"}, {"measurement": "Cmax", "setting": "[2]; [9]", "value": 756, "unit": "ng/mL"}, {"measurement": "Tmax", "setting": "[2]; [9]", "value": 1.97, "unit": "h"}, {"measurement": "clearance", "setting": "[2]; [9]", "value": 669, "unit": "mL/min"}, {"measurement": "half-life", "setting": "[2]; [9]", "value": 117, "unit": "h"}, {"measurement": "AUC(0-inf)", "setting": "[2]; [10]", "value": 10400, "unit": "ng·h/mL"}, {"measurement": "AUC(0-t)", "setting": "[2]; [10]", "value": 9340, "unit": "ng·h/mL"}, {"measurement": "Cmax", "setting": "[2]; [10]", "value": 762, "unit": "ng/mL"}, {"measurement": "Tmax", "setting": "[2]; [10]", "value": 1.05, "unit": "h"}, {"measurement": "clearance", "setting": "[2]; [10]", "value": 643, "unit": "mL/min"}, {"measurement": "half-life", "setting": "[2]; [10]", "value": 130, "unit": "h"}, {"measurement": "AUC(0-inf)", "setting": "[2]; [11]", "value": 12400, "unit": "ng·h/mL"}, {"measurement": "AUC(0-t)", "setting": "[2]; [11]", "value": 11400, "unit": "ng·h/mL"}, {"measurement": "Cmax", "setting": "[2]; [11]", "value": 1060, "unit": "ng/mL"}, {"measurement": "Tmax", "setting": "[2]; [11]", "value": 1.53, "unit": "h"}, {"measurement": "clearance", "setting": "[2]; [11]", "value": 606, "unit": "mL/min"}, {"measurement": "half-life", "setting": "[2]; [11]", "value": 108, "unit": "h"}, {"measurement": "AUC0–∞,norm (dose normalized), gMean (gCV%)", "setting": "[2]; plasma, after first infusion of volasertib 350 mg (n = 7)", "value": "24.9 (27.8) ng·h/mL/mg"}, {"measurement": "AUC0–∞,norm (dose normalized), gMean (gCV%)", "setting": "[2]; plasma, after first infusion of volasertib 400 mg (n = 4)", "value": "25.9 (54.7) ng·h/mL/mg"}, {"measurement": "AUC0–∞,norm (dose normalized), gMean (gCV%)", "setting": "[2]; plasma, after first infusion of volasertib 450 mg (n = 8)", "value": "27.5 (22.8) ng·h/mL/mg"}, {"measurement": "Patients with >60 ms QTcF increase at end of infusion versus prior to infusion", "setting": "[3]; 450 mg cohort 3 only", "value": "two patients"}, {"measurement": "QTcF intervals >500 ms", "setting": "[3]; all cohorts", "value": "No QTcF intervals >500 ms were reported"}, {"measurement": "Time of maximum increase in mean QTcF interval after start of infusion", "setting": "[3]; all dose cohorts", "value": 2, "unit": "h"}, {"measurement": "Clinically relevant abnormalities in cardiologic assessment", "setting": "[3]; any cohort, during treatment", "value": "No patients in any cohort developed clinically relevant abnormalities"}, {"measurement": "Time by which mean QTcF returned to near baseline", "setting": "[3]; post-dosing, all dose cohorts", "value": "≤ 24", "unit": "h"}, {"measurement": "Inhibition of PLK3", "setting": "[4]", "value": "to a lesser extent"}, {"measurement": "Inhibition of unrelated kinases", "setting": "[5]", "value": "does not inhibit"}, {"measurement": "Best overall response CR, patients", "setting": "[6]; 350 mg (n = 7)", "value": 1, "unit": "n"}, {"measurement": "Best overall response PD, patients", "setting": "[6]; 350 mg (n = 7)", "value": 3, "unit": "n"}, {"measurement": "Best overall response SD, patients", "setting": "[6]; 350 mg (n = 7)", "value": 3, "unit": "n"}, {"measurement": "Patients with CR/CRi", "setting": "[6]; 350 mg (n = 7)", "value": 1, "unit": "n"}, {"measurement": "Best overall response CR, patients", "setting": "[6]; 350 mg (n = 7), listed as volasertib", "value": "One of seven patients"}, {"measurement": "Remission duration, median (range)", "setting": "[6]; 350 mg, 1 patient with CR/CRi", "value": 358, "unit": "days"}, {"measurement": "Best overall response CRi, patients", "setting": "[6]; 400 mg (n = 4)", "value": 2, "unit": "n"}, {"measurement": "Best overall response SD, patients", "setting": "[6]; 400 mg (n = 4)", "value": 2, "unit": "n"}, {"measurement": "Patients with CR/CRi", "setting": "[6]; 400 mg (n = 4)", "value": 2, "unit": "n"}, {"measurement": "Best overall response CRi, patients", "setting": "[6]; 400 mg (n = 4), listed as volasertib", "value": "two of four patients"}, {"measurement": "Remission duration, median (range)", "setting": "[6]; 400 mg, 2 patients with CR/CRi", "value": "72 (70–74) days"}, {"measurement": "Best overall response CR, patients", "setting": "[6]; 450 mg (n = 8)", "value": 2, "unit": "n"}, {"measurement": "Best overall response CRi, patients", "setting": "[6]; 450 mg (n = 8)", "value": 1, "unit": "n"}, {"measurement": "Best overall response PD, patients", "setting": "[6]; 450 mg (n = 8)", "value": 1, "unit": "n"}, {"measurement": "Best overall response PR, patients", "setting": "[6]; 450 mg (n = 8)", "value": 1, "unit": "n"}, {"measurement": "Best overall response SD, patients", "setting": "[6]; 450 mg (n = 8)", "value": 3, "unit": "n"}, {"measurement": "Patients with CR/CRi", "setting": "[6]; 450 mg (n = 8)", "value": 3, "unit": "n"}, {"measurement": "Remission duration, median (range)", "setting": "[6]; 450 mg, 3 patients with CR/CRi", "value": "96 (56–262) days"}, {"measurement": "Best overall response CR, patients", "setting": "[6]; Total (N = 19)", "value": 3, "unit": "n"}, {"measurement": "Best overall response CR, share of patients", "setting": "[6]; Total (N = 19)", "value": 15.8, "unit": "%"}, {"measurement": "Best overall response CRi, patients", "setting": "[6]; Total (N = 19)", "value": 3, "unit": "n"}, {"measurement": "Best overall response CRi, share of patients", "setting": "[6]; Total (N = 19)", "value": 15.8, "unit": "%"}, {"measurement": "Best overall response PD, patients", "setting": "[6]; Total (N = 19)", "value": 4, "unit": "n"}, {"measurement": "Best overall response PD, share of patients", "setting": "[6]; Total (N = 19)", "value": 21.1, "unit": "%"}, {"measurement": "Best overall response PR, patients", "setting": "[6]; Total (N = 19)", "value": 1, "unit": "n"}, {"measurement": "Best overall response PR, share of patients", "setting": "[6]; Total (N = 19)", "value": 5.3, "unit": "%"}, {"measurement": "Best overall response SD, patients", "setting": "[6]; Total (N = 19)", "value": 8, "unit": "n"}, {"measurement": "Best overall response SD, share of patients", "setting": "[6]; Total (N = 19)", "value": 42.1, "unit": "%"}, {"measurement": "Patients achieving best response of CR, CRi or PR", "setting": "[6]; Total (N = 19)", "value": 36.8, "unit": "%"}, {"measurement": "Patients with CR/CRi", "setting": "[6]; Total (N = 19)", "value": 6, "unit": "n"}, {"measurement": "Remission duration, median (range)", "setting": "[6]; Total, 6 patients with CR/CRi", "value": "85 (56–358) days"}, {"measurement": "Remission duration, median (range)", "setting": "[6]; Total, 6 patients with CR/CRi, listed as volasertib", "value": 85, "unit": "days"}, {"measurement": "Patients achieving best response of CR, CRi or PR", "setting": "[6]; out of 19 treated patients", "value": 7, "unit": "patients"}, {"measurement": "Duration for which CR was maintained in one patient", "setting": "[6]; person, primary refractory M2 de novo AML, complex karyotype, CR after cycle 3", "value": 358, "unit": "days"}, {"measurement": "Inhibition of PLK2", "setting": "[7]", "value": "to a lesser extent"}, {"measurement": "DLT reported in White patients", "setting": "[8]; 400 mg", "value": "mucosal inflammation"}, {"measurement": "DLT reported in White patients", "setting": "[8]; 450 mg", "value": "pyrexia"}, {"measurement": "MTD in White patients", "setting": "[8]; volasertib monotherapy, phase I", "value": 450, "unit": "mg"}]}]}
